Source: ChEMBL document CHEMBL2331355, “Synthesis, structure activity relationship and mode of action of 3-substitutedphenyl-1-(2,2,8,8-tetramethyl-3,4,9,10-tetrahydro-2H,8H-pyrano[2,3-f]chromen-6-yl)-propenones as novel anticancer agents in human leukaemia HL-60 cells” (Eur J Med Chem, 2013)

Experiments:
Format in all cases: functional
MDA-MB-435 = assay: Growth inhibition of human MDA-MB-435 cells at 50 uM after 48 hrs by MTT assay; details: MDA-MB-435, 48 h, read-out: GI
Method in brief: (§1)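 Single-concentration MTT screen at 50 µM over 48 h in 96-well plates. Compounds giving >50% inhibition were rescreened at 30 µM. OD read at 570 nm, reference 620 nm. Result expressed as % growth inhibition versus untreated control. Mitomycin C, adriamycin or 5-fluorouracil used as positive controls. Mean ± SD of three independent experiments.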

PC-3 = assay: Growth inhibition of human PC3 cells at 50 uM after 48 hrs by MTT assay; details: PC-3, 48 h, read-out: GI; method in brief: as §1
HL-60 = assay: Growth inhibition of human HL60 cells at 50 uM after 48 hrs by MTT assay; details: HL-60, 48 h, read-out: GI; method in brief: as §1
MIA PaCa-2 = assay: Growth inhibition of human MIAPaCa2 cells at 50 uM after 48 hrs by MTT assay; details: MIA PaCa-2, 48 h, read-out: GI; method in brief: as §1
Caco-2 = assay: Growth inhibition of human Caco2 cells at 50 uM after 48 hrs by MTT assay; details: Caco-2, 48 h, read-out: GI; method in brief: as §1
MCF7 = assay: Growth inhibition of human MCF7 cells at 50 uM after 48 hrs by MTT assay; details: MCF7, 48 h, read-out: GI; method in brief: as §1
ASPC1 = assay: Growth inhibition of human AsPC1 cells at 50 uM after 48 hrs by MTT assay; details: ASPC1, 48 h, read-out: GI; method in brief: as §1

| Structure (SMILES) | inhibition of growth at 50 µM (MDA-MB-435) [%] | inhibition of growth at 50 µM (PC-3) [%] | inhibition of growth at 50 µM (HL-60) [%] | inhibition of growth at 50 µM (MIA PaCa-2) [%] | inhibition of growth at 50 µM (Caco-2) [%] | inhibition of growth at 50 µM (MCF7) [%] | inhibition of growth at 50 µM (ASPC1) [%] |
| --- | --- | --- | --- | --- | --- | --- | --- |
| CC(=O)c1cc2c(c3c1OC(C)(C)CC3)OC(C)(C)CC2 | 2 | 19 | 25 | 25 | 20 | 18 | 5 |
| CC1(C)CCc2cc(C(=O)/C=C/c3ccc(Br)cc3)c3c(c2O1)CCC(C)(C)O3 | 52 | 33 | 25 | 45 | 28 | 16 | 27 |
| Cc1ccc(/C=C/C(=O)c2cc3c(c4c2OC(C)(C)CC4)OC(C)(C)CC3)cc1 | 38 | 48 | 18 | 41 | 11 | 15 | 2 |
